Source: ChEMBL document CHEMBL4610031, “Design, synthesis and biological evaluation of Proteolysis Targeting Chimeras (PROTACs) as a BTK degraders with improved pharmacokinetic properties” (Bioorg Med Chem Lett, 2020)

What was measured:
[1] = AUClast in mouse at 1 mg/kg, iv; format: ADME, organism-based; parameters: dose 1 mg/kg, time 0 - last, route intravenous; conditions: in vivo
[2] = target: T1, Protein cereblon/Tyrosine-protein kinase BTK (Homo sapiens, UniProt Q06187+Q96SW2); test: Protac activity at CRBN/BTK in human NAMALWA cells assessed as induction of BTK protein degradation incubated for 24 hrs by immunoblotting method; format: cell-based; conditions: namalva
In short: (§1)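 NAMALWA cells were grown in RPMI 1640 with 10% FBS, streptomycin and penicillin at 37 °C, 5% CO2. 2 × 10^6 cells per concentration were treated 24 h, rinsed in cold PBS, and lysed in Tris pH 8.0/deoxycholate/Triton X-100 with protease and phosphatase inhibitors.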
Target sequence in this assay (Q06187 whole entry): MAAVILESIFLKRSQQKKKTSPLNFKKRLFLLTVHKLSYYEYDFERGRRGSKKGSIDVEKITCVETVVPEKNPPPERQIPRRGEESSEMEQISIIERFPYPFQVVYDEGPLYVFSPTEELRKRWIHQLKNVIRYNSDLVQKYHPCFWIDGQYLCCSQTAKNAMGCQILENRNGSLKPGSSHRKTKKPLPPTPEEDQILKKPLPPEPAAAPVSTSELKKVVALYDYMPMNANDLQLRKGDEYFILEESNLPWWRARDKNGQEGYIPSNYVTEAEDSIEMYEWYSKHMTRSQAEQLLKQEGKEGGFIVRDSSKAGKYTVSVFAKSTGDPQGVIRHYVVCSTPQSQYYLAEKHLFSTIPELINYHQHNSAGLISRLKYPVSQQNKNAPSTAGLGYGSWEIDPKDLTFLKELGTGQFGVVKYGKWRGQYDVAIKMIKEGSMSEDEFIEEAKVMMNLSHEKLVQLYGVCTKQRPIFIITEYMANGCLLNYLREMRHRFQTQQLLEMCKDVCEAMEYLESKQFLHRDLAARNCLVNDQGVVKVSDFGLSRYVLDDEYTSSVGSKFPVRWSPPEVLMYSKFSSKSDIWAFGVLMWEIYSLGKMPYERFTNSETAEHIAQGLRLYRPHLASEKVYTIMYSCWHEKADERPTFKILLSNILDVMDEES
Target sequence in this assay (Q96SW2 whole entry): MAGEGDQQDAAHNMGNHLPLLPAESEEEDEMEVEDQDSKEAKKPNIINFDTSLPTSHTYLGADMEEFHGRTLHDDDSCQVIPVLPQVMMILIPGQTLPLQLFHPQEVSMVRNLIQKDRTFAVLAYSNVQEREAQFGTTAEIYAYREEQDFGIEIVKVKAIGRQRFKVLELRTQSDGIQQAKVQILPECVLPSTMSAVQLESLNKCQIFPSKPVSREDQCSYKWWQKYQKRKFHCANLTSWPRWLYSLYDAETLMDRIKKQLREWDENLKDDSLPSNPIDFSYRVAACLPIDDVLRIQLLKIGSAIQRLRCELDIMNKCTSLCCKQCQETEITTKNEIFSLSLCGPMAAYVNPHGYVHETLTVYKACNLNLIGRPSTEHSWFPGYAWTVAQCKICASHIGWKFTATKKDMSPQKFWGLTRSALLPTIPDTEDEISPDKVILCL

[3] = Tmax in mouse at 1 mg/kg, iv; format: ADME, organism-based; conditions: in vivo
[4] = target: T1, Protein cereblon/Tyrosine-protein kinase BTK; test: Protac activity at CRBN/BTK in human NAMALWA cells assessed as induction of BTK protein degradation incubated for 24 hrs by immunoblotting method relative to control; format: cell-based; conditions: NAMALVA; in short: as §1
Target sequence in this assay (Q06187 2-659 limits assumed): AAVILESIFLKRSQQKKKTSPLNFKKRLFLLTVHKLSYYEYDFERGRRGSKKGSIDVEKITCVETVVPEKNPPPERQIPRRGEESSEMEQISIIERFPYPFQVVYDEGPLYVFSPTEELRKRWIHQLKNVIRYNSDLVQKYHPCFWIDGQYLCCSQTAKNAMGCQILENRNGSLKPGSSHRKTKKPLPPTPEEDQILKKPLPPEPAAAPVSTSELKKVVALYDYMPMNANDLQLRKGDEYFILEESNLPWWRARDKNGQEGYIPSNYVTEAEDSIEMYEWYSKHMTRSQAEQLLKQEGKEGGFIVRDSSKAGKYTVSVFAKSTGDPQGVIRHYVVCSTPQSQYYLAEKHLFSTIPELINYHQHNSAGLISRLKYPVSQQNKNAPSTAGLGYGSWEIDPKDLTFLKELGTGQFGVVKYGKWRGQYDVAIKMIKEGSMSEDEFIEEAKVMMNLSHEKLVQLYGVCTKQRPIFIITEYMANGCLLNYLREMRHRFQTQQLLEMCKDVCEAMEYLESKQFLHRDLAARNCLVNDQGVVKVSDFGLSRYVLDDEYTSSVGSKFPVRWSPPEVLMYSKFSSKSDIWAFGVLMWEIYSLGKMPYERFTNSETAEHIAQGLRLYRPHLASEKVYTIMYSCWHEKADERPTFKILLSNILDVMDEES
Target sequence in this assay (Q96SW2 whole entry partner): as the sequence (Q96SW2 whole entry) above

[5] = target: T2, von Hippel-Lindau disease tumor suppressor/Tyrosine-protein kinase BTK (Homo sapiens, UniProt Q06187+P40337); test: Protac activity at VHL/BTK in human NAMALWA cells assessed as induction of BTK protein degradation incubated for 24 hrs by immunoblotting method; format: cell-based; conditions: namalva; in short: as §1
Target sequence in this assay (Q06187 whole entry): as the sequence (Q06187 whole entry) above
Target sequence in this assay (P40337 whole entry): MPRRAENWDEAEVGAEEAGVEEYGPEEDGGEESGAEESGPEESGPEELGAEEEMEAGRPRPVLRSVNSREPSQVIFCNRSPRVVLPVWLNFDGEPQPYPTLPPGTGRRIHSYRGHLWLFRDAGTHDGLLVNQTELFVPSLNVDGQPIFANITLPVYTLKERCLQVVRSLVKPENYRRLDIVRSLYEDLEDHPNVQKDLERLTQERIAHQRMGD

[6] = target: T2, von Hippel-Lindau disease tumor suppressor/Tyrosine-protein kinase BTK; test: Protac activity at VHL/BTK in human NAMALWA cells assessed as induction of BTK protein degradation incubated for 24 hrs by immunoblotting method relative to control; format: cell-based; conditions: NAMALVA; in short: as §1
Target sequence in this assay (P40337 whole entry partner): as the sequence (P40337 whole entry) above
Target sequence in this assay (Q06187 2-659 limits assumed): as the sequence (Q06187 2-659 limits assumed) above

Row | Structure (SMILES) | AUClast [1] [ng·h/mL] | DC50 [2] [nM] | Tmax [3] [min] | Emax [4] [%] | DC50 [5] [nM] | Emax [6] [%]
1 | Nc1ncnc2c1c(-c1ccc(Oc3ccccc3)cc1)nn2C1CCN(CCOCCOCC(=O)Nc2ccc3c(c2)C(=O)N(C2CCC(=O)NC2=O)C3=O)CC1 (configuration not stated) | 10.2 | 6.2 | 1.98 | 99 | – | –
2 | Nc1ncnc2c1c(-c1ccc(Oc3ccccc3)cc1)nn2C1CCN(CCOCCOCCOc2ccc3c(c2)C(=O)N(C2CCC(=O)NC2=O)C3=O)CC1 (configuration not stated) | 166 | 8.3 | 1.98 | 91 | – | –
3 | Cc1ncsc1-c1ccc(CNC(=O)[C@@H]2C[C@@H](O)CN2C(=O)[C@H](C(C)C)N2Cc3ccccc3C2=O)c(OCCCCOCCCCN2CCC(n3nc(-c4ccc(Oc5ccccc5)cc4)c4c(N)ncnc43)CC2)c1 | – | – | – | – | 162 | 50
4 | Cc1ncsc1-c1ccc(CNC(=O)[C@@H]2C[C@@H](O)CN2C(=O)[C@@H](NC(=O)COCCOCCN2CCC(n3nc(-c4ccc(Oc5ccccc5)cc4)c4c(N)ncnc43)CC2)C(C)(C)C)cc1 | – | – | – | – | 374 | 49
5 | Nc1ncnc2c1c(-c1ccc(Oc3ccccc3)cc1)nn2C1CCN(CCOCCOCCOc2ccc3c(c2)CN(C2CCC(=O)NC2=O)C3=O)CC1 (configuration not stated) | 405 | 7.9 | 1.98 | 95 | – | –
6 | Cc1ncsc1-c1ccc(CNC(=O)[C@@H]2C[C@@H](O)CN2C(=O)[C@H](C(C)C)N2Cc3ccccc3C2=O)c(OCCCOCCC(=O)N2CCC(n3nc(-c4ccc(Oc5ccccc5)cc4)c4c(N)ncnc43)CC2)c1 | – | – | – | – | > 1000 | –
